Test results reported in ChEMBL document CHEMBL4024768, “Discovery and Optimization of Thiazolidinyl and Pyrrolidinyl Derivatives as Inhaled PDE4 Inhibitors for Respiratory Diseases” (J Med Chem, 2017).

Key:
[1] = Drug level in human hepatocytes treated with 3, 5-Dichloro-4-((S)-2-(3-(cyclopropylmethoxy)-4-(difluoromethoxy)phenyl)-2-((S)-3-(3-(dimethylcarbamoyl)-phenylsulfonyl)thiazolidine-2-carbonyloxy)ethyl)pyridine 1-Oxide at 10 uM after 60 mins by LC-MS/MS analysis; format: ADME, cell-based, Hepatocyte; settings: 1 h
Summary of the method: (§1)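 Pooled mixed-sex cryopreserved human hepatocytes (1 million cells/mL) in Leibovitz L-15 at 37 °C, compound at 10 μM in duplicate. Sampled at 0 and 60 min. Protein-free supernatant evaporated under nitrogen, reconstituted in mobile phase and analysed by LC−MS/MS. Cell-free medium incubation for 60 min as control.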

[2] = Drug level in human hepatocytes treated with 3, 5 -Dichloro-4-( (S)-2-(3 -(cyclopropylmethoxy)-4-(difluoromethoxy)phenyl)-2-(((S)-1-((3- (dimethylcarbamoyl)-phenyl)sulfonyl)pyrrolidine-2-carbonyl)oxy)ethyl)pyridine 1-Oxide at 10 uM after 60 mins by LC-MS/MS analysis; format: ADME, cell-based, Hepatocyte; settings: 1 h; summary of the method: as §1
[3] = Inhibition of PDE4 in human PBMC assessed as reduction in LPS-induced TNFalpha release after 18 hrs by quantitative ELISA
[4] = Inhibition of PDE4 in human U937 cell lysates assessed as residual cAMP after 2.5 mins by LANCE assay
[5] = Intrinsic clearance in human liver microsomes at 1 uM measured after 60 mins in presence NADPH by LC-MS/MS analysis; format: ADME, microsome; settings: read-out: CLH
Summary of the method: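 Compound at 1 μM with human liver microsomes (0.8 mg protein/mL) in Dulbecco's buffer pH 7.4, 1 mM NADPH, 37 °C, in duplicate. Sampled at 0, 5, 10, 20, 30 and 60 min, quenched with ice-cold acetonitrile, and unchanged compound measured by LC−MS/MS. No-NADPH controls; midazolam (1 μM) as phase I control.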

[6] = Protein binding in human plasma at 5 uM after 5 hrs by LC-MS/MS analysis; format: ADME, cell-free; settings: read-out: PPB (converted)
[7] = Metabolic stability in human plasma assessed as compound remaining at 1 uM measured after 60 mins in presence of NADPH by LC-MS/MS analysis; format: ADME, cell-free; settings: read-out: Stability
[8] = Metabolic stability in human lung S9 fraction assessed as compound remaining at 1 uM measured after 60 mins in presence of NADPH by LC-MS/MS analysis; format: ADME; settings: read-out: Stability
[9] = Apparent permeability across apical to basolateral side in human Caco2 cells at 10 uM after 2 hrs by LC-MS/MS analysis; format: ADME, cell-based; settings: Caco-2
[10] = Intrinsic clearance in human hepatocytes assessed per million cells at 1 uM measured after 90 mins by LC-MS/MS analysis; format: ADME, cell-based, Hepatocyte; settings: read-out: CLH
Summary of the method: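 Compound at 1 μM with hepatocytes (1 million cells/mL) in Leibovitz L-15 at 37 °C, in duplicate. Sampled at 0, 10, 20, 30, 60 and 90 min, quenched with ice-cold acetonitrile, centrifuged, and unchanged compound measured by LC−MS/MS. Included 7-ethoxycoumarin and 7-hydroxycoumarin activity controls and cell-free medium controls.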

[11] = Apparent permeability across basolateral to apical side in human Caco2 cells at 10 uM after 2 hrs by LC-MS/MS analysis; format: ADME, cell-based; settings: Caco-2
Rattus norvegicus = test: Anti-inflammatory activity in OVA-induced airway inflammation Brown Norway rat model assessed inhibition of eosinophils recruitment in bronchoalveolar lavage fluid administered intratracheally as powder formulation 2 hrs before aerosolized OVA challenge measured at 24 hrs post aerosolized OVA challenge; format: functional
Summary of the method: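 Male Brown Norway rats sensitized i.p. with OVA (1 mg/rat) plus Al(OH)3 (100 mg/rat) in saline on 3 consecutive days. Challenged 2–3 weeks later with nose-only 1% OVA aerosol for 30 min. Lactose-blended dry powder (10 mg/kg total powder) insufflated intratracheally; dose taken from needle weight difference. BAL with 3 × 4 mL HBSS/EDTA/HEPES at 24 h; total and differential counts by automated counter. ED50 from fitted dose–response curve.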

Row | Structure (SMILES) | Drug metabolism [1] | Drug metabolism [2] | IC50 [3] | IC50 [4] | microsomal CLint at 1 µM [5] | fraction unbound at 5 h, 5 µM [6] | remaining at 1 h, 1 µM [7] | remaining at 1 h, 1 µM [8] | Papp A→B at 2 h, 10 µM [9] | hepatocyte CLint at 1 µM [10] | Papp B→A at 2 h, 10 µM [11] | inhibition (Rattus norvegicus) | ED50 (Rattus norvegicus; inhaled or nasal)
1 | [O-][n+]1cc(Cl)c(C[C@H](O)c2ccc(OC(F)F)c(OCC3CC3)c2)c(Cl)c1 | Metabolite_Detected | Metabolite_Detected | 480 nM | – | – | – | – | – | – | – | – | – | –
2 | CN(C)C(=O)c1cccc(S(=O)(=O)N2CSC[C@H]2C(=O)O[C@@H](Cc2c(Cl)c[n+]([O-])cc2Cl)c2ccc(OC(F)F)c(OCC3CC3)c2)c1 | – | – | 0.035 nM | 0.055 nM | 268 µL/min/mg | 0.0017 | 94% | 52.1% | 2.8 ×10⁻⁶ cm/s | 25.9 µL/min/1e6 cells | 4.46 ×10⁻⁶ cm/s | – | –
3 | Cn1cnc(S(=O)(=O)N2CCS[C@H]2C(=O)O[C@@H](Cc2c(Cl)c[n+]([O-])cc2Cl)c2ccc(OC(F)F)c(OCC3CC3)c2)c1 | – | – | 0.028 nM | 0.02 nM | 281 µL/min/mg | 0.015 | 101% | 77.7% | 0.22 ×10⁻⁶ cm/s | 66.9 µL/min/1e6 cells | 3.95 ×10⁻⁶ cm/s | – | –
4 | CN(C)C(=O)c1cccc(S(=O)(=O)N2CCC[C@H]2C(=O)O)c1 | – | Metabolite_Detected | > 1000 nM | – | – | – | – | – | – | – | – | – | –
5 | O=C(O[C@@H](Cc1c(Cl)c[n+]([O-])cc1Cl)c1ccc(OC(F)F)c(OCC2CC2)c1)[C@@H]1SCCN1S(=O)(=O)c1cccnc1 (relative stereo) | – | – | 0.07 nM | 0.061 nM | – | – | – | – | – | – | – | – | –
6 | COc1ccc(S(=O)(=O)N2CCC[C@H]2C(=O)O[C@@H](Cc2c(Cl)c[n+]([O-])cc2Cl)c2ccc(OC(F)F)c(OCC3CC3)c2)cc1C(=O)N(C)C (relative stereo) | – | – | 0.042 nM | 0.0351 nM | 365 µL/min/mg | 0.0032 | 101% | 71.6% | 0.5 ×10⁻⁶ cm/s | 56.7 µL/min/1e6 cells | 12.5 ×10⁻⁶ cm/s | – | –
7 | O=C(O[C@@H](Cc1c(Cl)c[n+]([O-])cc1Cl)c1ccc(OC(F)F)c(OCC2CC2)c1)[C@@H]1CCCCN1S(=O)(=O)c1ccccc1 (relative stereo) | – | – | 0.203 nM | 0.094 nM | – | – | – | – | – | – | – | – | –
8 | COc1ccc(S(=O)(=O)N2CCS[C@H]2C(=O)O[C@@H](Cc2c(Cl)c[n+]([O-])cc2Cl)c2ccc(OC(F)F)c(OCC3CC3)c2)cc1OC (relative stereo) | – | – | 0.057 nM | 0.041 nM | 200 µL/min/mg | 0.004 | 101% | 50.7% | 0.25 ×10⁻⁶ cm/s | 53.8 µL/min/1e6 cells | 0.82 ×10⁻⁶ cm/s | – | –
9 | CN(C)C(=O)c1cccc(S(=O)(=O)N2CCS[C@H]2C(=O)O[C@@H](Cc2c(Cl)c[n+]([O-])cc2Cl)c2ccc(OC(F)F)c(OC3CCCC3)c2)c1 (relative stereo) | – | – | 0.04 nM | 0.021 nM | – | – | – | – | – | – | – | – | –
10 | Cc1cc(S(=O)(=O)N2CCS[C@H]2C(=O)O[C@@H](Cc2c(Cl)c[n+]([O-])cc2Cl)c2ccc(OC(F)F)c(OCC3CC3)c2)c(C)s1 (relative stereo) | – | – | 0.17 nM | 0.176 nM | – | – | – | – | – | – | – | – | –
11 | CN(C)C(=O)c1cccc(S(=O)(=O)N2CCS[C@H]2C(=O)O[C@@H](Cc2c(Cl)c[n+]([O-])cc2Cl)c2ccc(OC(F)F)c(O)c2)c1 (relative stereo) | Metabolite_Detected | – | 1.95 nM | 0.183 to 1.95 nM | – | – | – | – | – | – | – | – | –
12 | CN(C)C(=O)c1cccc(S(=O)(=O)N2CCCC[C@H]2C(=O)O[C@@H](Cc2c(Cl)c[n+]([O-])cc2Cl)c2ccc(OC(F)F)c(OCC3CC3)c2)c1 (relative stereo) | – | – | 0.012 nM | 0.056 nM | 363 µL/min/mg | 0.0012 | 104% | 72.5% | 21.7 ×10⁻⁶ cm/s | 64.6 µL/min/1e6 cells | 73.4 ×10⁻⁶ cm/s | – | –
13 | COc1ccc(S(=O)(=O)N2CCS[C@H]2C(=O)O[C@@H](Cc2c(Cl)c[n+]([O-])cc2Cl)c2ccc(OC(F)F)c(OCC3CC3)c2)cc1C(=O)N(C)C (relative stereo) | – | – | 0.022 nM | 0.026 nM | 360 µL/min/mg | 0.0017 | 98.8% | 71.2% | 0.23 ×10⁻⁶ cm/s | 47.6 µL/min/1e6 cells | 7.67 ×10⁻⁶ cm/s | – | –
14 | COc1ccc(S(=O)(=O)N2CCCC[C@H]2C(=O)O[C@@H](Cc2c(Cl)c[n+]([O-])cc2Cl)c2ccc(OC(F)F)c(OCC3CC3)c2)cc1C(=O)N(C)C (relative stereo) | – | – | 0.015 nM | 0.031 nM | 244 µL/min/mg | 0.0023 | 88.2% | 59.7% | 13.2 ×10⁻⁶ cm/s | 33.2 µL/min/1e6 cells | 68.4 ×10⁻⁶ cm/s | – | –
15 | CNC(=O)c1cc(S(=O)(=O)N2CCS[C@H]2C(=O)O[C@@H](Cc2c(Cl)c[n+]([O-])cc2Cl)c2ccc(OC(F)F)c(OCC3CC3)c2)cn1C (relative stereo) | – | – | 0.03 nM | 0.025 nM | 202 µL/min/mg | 0.0016 | 100% | 63.5% | 1.26 ×10⁻⁶ cm/s | 47.6 µL/min/1e6 cells | 18.3 ×10⁻⁶ cm/s | – | –
16 | CN(C)C(=O)c1cccc(S(=O)(=O)N2CCC[C@@H](C(=O)O[C@@H](Cc3c(Cl)c[n+]([O-])cc3Cl)c3ccc(OC(F)F)c(OCC4CC4)c3)C2)c1 (relative stereo) | – | – | 0.12 nM | 0.031 nM | – | – | – | – | – | – | – | – | –
17 | CCCC1O[C@@H]2C[C@H]3[C@@H]4CCC5=CC(=O)C=C[C@]5(C)[C@H]4[C@@H](O)C[C@]3(C)[C@]2(C(=O)CO)O1 (some centres not stated) [BUDESONIDE] | – | – | – | – | – | – | – | – | – | – | – | Dose-dependent effect | 0.04 µmol/kg
